From ChEMBL document CHEMBL3232980, “Studies on the antiproliferative effects of tropolone derivatives in Jurkat T-lymphocyte cells” (2014)
Calls of active or inactive are those of the source. The calls are words filed in the database; no cut-off is given here.

Key:
Jurkat [1] = test: Cell cycle arrest in human Jurkat cells assessed as accumulation at G2/M-phase at 10 uM after 12 hrs by propidium iodide staining-based flow cytometric analysis (reference value: 10%); assay type: functional
Jurkat [2] = test: Induction of apoptosis in human Jurkat cells assessed as caspase 3/7 activation at 10 uM after 48 hrs by luminescence assay (reference value: 109,510 +/- 4710.453 no unit); assay type: functional
Jurkat [3] = test: Induction of apoptosis in human Jurkat cells assessed as caspase 3/7 activation at 10 uM after 12 hrs by luminescence assay (reference value: 69,935 +/- 7003.63 no unit); assay type: functional
Jurkat [4] = test: Cell cycle arrest in human Jurkat cells assessed as accumulation at S-phase at 10 uM after 24 hrs by propidium iodide staining-based flow cytometric analysis (reference value: 20.90%); assay type: functional
Jurkat [5] = test: Cell cycle arrest in human Jurkat cells assessed as accumulation at S-phase at 10 uM after 12 hrs by propidium iodide staining-based flow cytometric analysis (reference value: 19.5%); assay type: functional
Jurkat [6] = test: Induction of apoptosis in human Jurkat cells assessed as early apoptotic cells at 10 uM after 24 hrs by annexin V-FITC/propidium iodide staining-based FACS flow cytometric analysis (reference value: 0.32%); assay type: functional
Summary of the method: (§1)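 About 1 × 10^6 log-phase Jurkat cells treated in 6-well plates; untreated controls. Cells washed in cold PBS and resuspended in annexin-binding buffer (10 mM HEPES, 140 mM NaCl, 2.5 mM CaCl2, pH 7.4). Stained with FITC-annexin V plus propidium iodide, then gated by flow cytometry: live (AnnV−/PI−), early apoptotic (AnnV+/PI−), late apoptotic/necrotic (AnnV+/PI+).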

Jurkat [7] = test: Cell cycle arrest in human Jurkat cells assessed as accumulation at G0/G1-phase at 10 uM after 12 hrs by propidium iodide staining-based flow cytometric analysis (reference value: 4.16%); assay type: functional
Jurkat [8] = test: Induction of apoptosis in human Jurkat cells assessed as cell death at 10 uM after 24 hrs by annexin V-FITC/propidium iodide staining-based FACS flow cytometric analysis (reference value: 0.348%); assay type: functional
Summary of the method: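 ~1×10^6 log-phase Jurkat cells (RPMI 1640, 10% FBS, pen/strep, L-glutamine) treated in 6-well plates; untreated wells as controls. Cells washed in cold PBS and resuspended in annexin-binding buffer (10 mM HEPES, 140 mM NaCl, 2.5 mM CaCl2, pH 7.4). Stained with fluorescein-annexin V plus PI and read by flow cytometry. Gates: live A−/PI−, early apoptotic A+/PI−, late apoptotic/necrotic A+/PI+.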

[9] = target: T1, Histone deacetylase (Homo sapiens) (UniProt Q13547+O15379+Q9UBN7+Q92769+Q9UQL6+Q8WUI4+Q9BY41+Q96DB2+P56524+Q9UKV0+Q969S8); details: Jurkat, at 10 µM
Jurkat [10] = test: Cell cycle arrest in human Jurkat cells assessed as accumulation at G1-phase at 10 uM after 36 hrs by propidium iodide staining-based flow cytometric analysis (reference value: 59.10%); assay type: functional
Jurkat [11] = test: Cell cycle arrest in human Jurkat cells assessed as accumulation at S-phase at 10 uM after 36 hrs by propidium iodide staining-based flow cytometric analysis (reference value: 23%); assay type: functional
Jurkat [12] = test: Induction of apoptosis in human Jurkat cells assessed as caspase 3/7 activation at 10 uM after 24 hrs by luminescence assay (reference value: 136,627 +/- 31846.96 no unit); assay type: functional
Jurkat [13] = test: Induction of apoptosis in human Jurkat cells assessed as viable cells at 10 uM after 24 hrs by annexin V-FITC/propidium iodide staining-based FACS flow cytometric analysis (reference value: 99.3%); assay type: functional; details: read-out: Activity; summary of the method: as §1
Jurkat [14] = test: Cell cycle arrest in human Jurkat cells assessed as accumulation at G1-phase at 10 uM after 24 hrs by propidium iodide staining-based flow cytometric analysis (reference value: 60.90%); assay type: functional
[15] = target: T1, Histone deacetylase (Homo sapiens); details: Jurkat
Jurkat [16] = test: Cell cycle arrest in human Jurkat cells assessed as accumulation at G0/G1-phase at 10 uM after 24 hrs by propidium iodide staining-based flow cytometric analysis (reference value: 2.39%); assay type: functional
Jurkat [17] = test: Cell cycle arrest in human Jurkat cells assessed as accumulation at G2/M-phase at 10 uM after 36 hrs by propidium iodide staining-based flow cytometric analysis (reference value: 14.20%); assay type: functional
[18] = target: T1, Histone deacetylase (Homo sapiens); details: Jurkat; remark: listed apart in the source
Jurkat [19] = test: Induction of apoptosis in human Jurkat cells assessed as caspase 8 responsive cells level at 10 uM after 24 hrs by FACS flow cytometric analysis (reference value: 0.32%); assay type: functional
Jurkat [20] = test: Cell cycle arrest in human Jurkat cells assessed as accumulation at G2/M-phase at 10 uM after 24 hrs by propidium iodide staining-based flow cytometric analysis (reference value: 14.30%); assay type: functional
Jurkat [21] = test: Induction of apoptosis in human Jurkat cells assessed as late apoptotic cells at 10 uM after 24 hrs by annexin V-FITC/propidium iodide staining-based FACS flow cytometric analysis (reference value: 0.0401%); assay type: functional; summary of the method: as §1
Jurkat [22] = test: Induction of apoptosis in human Jurkat cells assessed as caspase 3/7 activation at 10 uM after 6 hrs by luminescence assay (reference value: 59,417 +/- 10002.74 no unit); assay type: functional
Jurkat [23] = test: Cell cycle arrest in human Jurkat cells assessed as accumulation at G1-phase at 10 uM after 12 hrs by propidium iodide staining-based flow cytometric analysis (reference value: 65%); assay type: functional
Jurkat [24] = test: Cell cycle arrest in human Jurkat cells assessed as accumulation at G0/G1-phase at 10 uM after 36 hrs by propidium iodide staining-based flow cytometric analysis (reference value: 1.80%); assay type: functional
Jurkat [25] = test: Increase in p21 protein expression in human Jurkat cells at 10 to 50 uM after 24 hrs by FACS flow cytometric analysis; assay type: functional, cell-based
Summary of the method: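 Jurkat cells (~1 × 10^6, log phase) treated 24 h at 10 or 50 µM; no-inhibitor controls. Fixed in 4% PFA for 20 min, held overnight at 4°C in 5% BSA/PBS, permeabilized with 0.5% Triton X-100, blocked with 10% goat serum. Stained with anti-p21 (1:100) and FITC secondary (1:1000). Read-out was geometric mean fluorescence intensity by flow cytometry.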

Jurkat [26] = test: Increase in p21 mRNA level in human Jurkat cells at 10 to 50 uM after 24 hrs by quantitative RT-PCR analysis; assay type: functional, cell-based
Summary of the method: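 Roughly 5 × 10^6 Jurkat cells treated 24 h at 10 and 50 µM; untreated cells served as controls. RNA extracted with Trizol, and 2 µg reverse-transcribed. p21 and beta-actin quantified by TaqMan real-time PCR, run in triplicate.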

Question: How did the Activity (Jurkat [1]) turn out when O=c1cc(-c2ccccc2)cccc1O was run?
Answer: Its Activity is 1.25%.

Question: And the RLU (Jurkat [2])?
Answer: The RLU was 71048.

Question: And the RLU (Jurkat [3])?
Answer: Its RLU is 110650.

Question: And the Activity (Jurkat [4])?
Answer: Its Activity is 15.8%.

Question: What about the Activity (Jurkat [5]) of the same molecule?
Answer: Its Activity is 10.2%.

Question: What about the Activity (Jurkat [6]) of the same molecule?
Answer: Its Activity is 0.4%.

Question: And the Activity (Jurkat [7])?
Answer: The Activity was 16.3%.

Question: What about the Activity (Jurkat [8]) of the same molecule?
Answer: The Activity was 0.186%.

Question: What about the inhibition [9] of the same molecule?
Answer: Its inhibition is “inactive”.

Question: What about the Activity (Jurkat [10]) of the same molecule?
Answer: Its Activity is 65.9%.

Question: And the Activity (Jurkat [11])?
Answer: Its Activity is 14.6%.

Question: What about the RLU (Jurkat [12]) of the same molecule?
Answer: The RLU was 80438.

Question: And the viability at 10 µM (Jurkat [13])?
Answer: The viability at 10 µM was 99.4%.

Question: And the Activity (Jurkat [14])?
Answer: The Activity was 66.5%.

Question: What about the Flu intensity [15] of the same molecule?
Answer: The Flu intensity was 24.

Question: What about the Activity (Jurkat [16]) of the same molecule?
Answer: The Activity was 13.9%.

Question: And the Activity (Jurkat [17])?
Answer: Its Activity is 4.35%.

Question: And the Flu intensity [18]?
Answer: Its Flu intensity is 2.12.

Question: And the Activity (Jurkat [19])?
Answer: Its Activity is 0.4%.

Question: And the Activity (Jurkat [20])?
Answer: Its Activity is 2.58%.

Question: What about the Activity (Jurkat [21]) of the same molecule?
Answer: The Activity was 0.0285%.

Question: What about the RLU (Jurkat [22]) of the same molecule?
Answer: The RLU was 73949.

Question: What about the Activity (Jurkat [23]) of the same molecule?
Answer: The Activity was 71.5%.

Question: And the Activity (Jurkat [24])?
Answer: The Activity was 13.4%.

Question: Which results are given for O=C(CCCCCCC(=O)Nc1ccccc1)NO [VORINOSTAT]?
Answer: Activity (Jurkat [1]): 19.7%; RLU (Jurkat [2]): 95463; RLU (Jurkat [3]): 157988; Activity (Jurkat [4]): 19.9%; Activity (Jurkat [5]): 31.6%; Activity (Jurkat [6]): 35.9%; Activity (Jurkat [7]): 20.4%; Activity (Jurkat [8]): 1.03%; Activity (Jurkat [10]): 6.9%; Activity (Jurkat [11]): 15.6%; RLU (Jurkat [12]): 125484; viability at 10 µM (Jurkat [13]): 62.6%; Activity (Jurkat [14]): 7.46%; Activity (Jurkat [16]): 48.9%; Activity (Jurkat [17]): 14.9%; Activity (Jurkat [19]): 35.9%; Activity (Jurkat [20]): 12.3%; Activity (Jurkat [21]): 0.412%; RLU (Jurkat [22]): 53518; Activity (Jurkat [23]): 25.9%; Activity (Jurkat [24]): 60.8%

Question: How did the Activity (Jurkat [1]) turn out when O=c1c(O)ccccc1-c1ccccc1 was run?
Answer: The Activity was 1.39%.

Question: What about the RLU (Jurkat [2]) of the same molecule?
Answer: The RLU was 105357.

Question: What about the RLU (Jurkat [3]) of the same molecule?
Answer: Its RLU is 97513.

Question: And the Activity (Jurkat [4])?
Answer: The Activity was 13.3%.

Question: What about the Activity (Jurkat [5]) of the same molecule?
Answer: The Activity was 11.1%.

Question: And the Activity (Jurkat [6])?
Answer: Its Activity is 0.434%.

Question: And the Activity (Jurkat [7])?
Answer: Its Activity is 22.3%.

Question: What about the Activity (Jurkat [8]) of the same molecule?
Answer: Its Activity is 0.513%.

Question: What about the inhibition [9] of the same molecule?
Answer: The inhibition was “inactive”.

Question: And the Activity (Jurkat [10])?
Answer: The Activity was 64.2%.

Question: What about the Activity (Jurkat [11]) of the same molecule?
Answer: The Activity was 13.3%.

Question: What about the RLU (Jurkat [12]) of the same molecule?
Answer: Its RLU is 76948.

Question: What about the viability at 10 µM (Jurkat [13]) of the same molecule?
Answer: Its viability at 10 µM is 98.9%.

Question: What about the Activity (Jurkat [14]) of the same molecule?
Answer: The Activity was 70.2%.

Question: What about the Flu intensity [15] of the same molecule?
Answer: Its Flu intensity is 24.6.

Question: What about the Activity (Jurkat [16]) of the same molecule?
Answer: The Activity was 13.9%.

Question: And the Activity (Jurkat [17])?
Answer: The Activity was 2.97%.

Question: What about the Flu intensity [18] of the same molecule?
Answer: The Flu intensity was 13.7.

Question: What about the Activity (Jurkat [25]) of the same molecule?
Answer: Its Activity is “Active”.

Question: What about the Activity (Jurkat [19]) of the same molecule?
Answer: Its Activity is 0.43%.

Question: What about the Activity (Jurkat [26]) of the same molecule?
Answer: The Activity was “inactive”.

Question: What about the Activity (Jurkat [20]) of the same molecule?
Answer: The Activity was 1.81%.

Question: What about the Activity (Jurkat [21]) of the same molecule?
Answer: Its Activity is 0.158%.

Question: What about the RLU (Jurkat [22]) of the same molecule?
Answer: The RLU was 88661.

Question: What about the Activity (Jurkat [23]) of the same molecule?
Answer: The Activity was 64.3%.

Question: And the Activity (Jurkat [24])?
Answer: The Activity was 18.5%.
